Experimental findings from ChEMBL document CHEMBL3822450, “Novel c-Met inhibitory olive secoiridoid semisynthetic analogs for the control of invasive breast cancer” (Eur J Med Chem, 2016) are described below.

The pIC50 is −log10 of the IC50, conventionally taken in molar units.

In data set [1] the test system is MDA-MB-231. Nature of the data set: cells. Particulars: Homo sapiens, MDA-MB-231, 24 h.
Data set [2] relates to MDA-MB-468. Nature of the data set: cells. Particulars: Homo sapiens, MDA-MB-468, 72 h.
Data set [3] addresses Hepatocyte growth factor receptor (Homo sapiens, UniProt P08581). Nature of the data set: Inhibition of recombinant human N-terminal His-tagged cytoplasmic c-MET kinase domain (956 to 1390 residues) phosphorylation expressed in baculovirus expression system using Tyr peptide-6 substrate incubated for 1 hr in presence of ATP by Z-Lyte assay.
In data set [4] the test system is MDA-MB-231. Nature of the data set: cells. The conditions noted are these: Homo sapiens, MDA-MB-231, 72 h.
Data set [5] deals with MDA-MB-231. Nature of the data set: Antiproliferative activity against human MDA-MB-231 cells expressing c-MET assessed as inhibition of HGF-induced cell growth incubated for 72 hrs by MTT assay.
Data set [6] is described as follows: Cytotoxicity against human MCF10A cells assessed as inhibition of HGF-induced cell growth up to 80 uM incubated for 24 hrs by MTT assay. The class given is cell-based. The conditions noted are these: mcf-10a. In general terms: Formazan colour is commonly taken as a measure of viable cells.
For data set [7], the system named is MDA-MB-468. Nature of the data set: Antiproliferative activity against human MDA-MB-468 cells expressing c-MET assessed as inhibition of HGF-induced cell growth incubated for 72 hrs by MTT assay.
Data set [8] relates to MDA-MB-231. As to the kind of experiment: Effect on total c-MET protein level in human MDA-MB-231 cells at 1 to 10 uM after 72 hrs by Western blot analysis. The conditions noted are these: mda-mb-231, 72 h. In short, it runs like this:
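HGF-stimulated cells treated 72 h with 1, 5 or 10 µM or vehicle; RIPA lysates, BCA-normalised, SDS-PAGE, PVDF, blocked in 2% BSA/TBST; primary antibodies (1:1,000) overnight at 4°C against total c-Met and phospho-c-Met Y1234/1235, HRP secondary, ECL detection; β-tubulin loading control.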
(Immunoblotting shows a protein as a band on a membrane.)

Data set [9] deals with MDA-MB-231. Nature of the data set: Antiproliferative activity against human MDA-MB-231 spheroids expressing c-MET assessed as inhibition of HGF-induced spheroid growth measured every 4 hrs for 72 hrs by cell tracker red dye based 3D spheroid disaggregation assay. The class given is functional. In short, it runs like this: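 CellTracker Red-labelled cells, 1,000/well in ultra-low-attachment round-bottom wells with phenol-red-free DMEM, 10% FBS, 5% Matrigel; single spheroid formed over 24 h, then HGF stimulation with compound or DMSO; imaged every 4 h for 72 h at 37°C; average red-object area gives fold increase in spheroid size; 8 spheroids/group, repeated twice.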

The next data set in a line: cells. The conditions noted are these: Homo sapiens, MCF-10A, 24 h.

pIC50: −log10 of the molar value.

As for `COc1cc(/C=C/c2nc(-c3ccc(O)cc3)no2)cc(OC)c1O`, the pIC50 was 4.79 in the data set on MDA-MB-231 [1], 4.10 in the data set with MDA-MB-468 [2], less than 4.70 in data set [3] and 4.14 in the data set with MDA-MB-231 [4].

For `COC(=O)C1=CO[C@@H](C)[C@@H](C=O)[C@@H]1CC(=O)OCCc1ccc(O)cc1`, the negative-log IC50 (pIC50) is 4.86 in the data set with MDA-MB-231 [1], 4.03 with MDA-MB-468 [2], less than 4.70 in [3] and 4.09 in the data set with MDA-MB-231 [4].

Regarding `COc1cc(CCOC(=O)/C=C/c2cc(OC)c(O)c(OC)c2)ccc1O`, the “growth inhibition (GI)” value with MDA-MB-231 [5], in the data set with MDA-MB-468 [7] and with MDA-MB-231 [9] was “Dose-dependent effect” throughout. The Activity entry (in data set [6]; in the data set on MDA-MB-231 [8]) was “Non-toxic” in each case.

For `COc1cc(/C=C/C(=O)OCCc2ccc(O)c(N)c2)cc(OC)c1O`, in “cells”, the pIC50 is 3.73.

As for `COc1cc(/C=C/C(=O)NCCc2ccc(O)cc2)cc(OC)c1O` [TRANS-N-SINAPOYLTYRAMINE], the pIC50 in the data set on MDA-MB-231 [1] was less than 4.30; with MDA-MB-468 [2], 4.10; in [3] it was less than 4.70; in the data set on MDA-MB-231 [4], 4.14.

As for `COc1cc(/C=C/C(=O)OCCc2ccc(OC)c(OC)c2)ccc1O`, the negative-log IC50 (pIC50) in the data set on MDA-MB-231 [1] is 5.27; with MDA-MB-468 [2], 5.05; in the data set “cells” it was 3.56; in data set [3], less than 4.70; in the data set on MDA-MB-231 [4], 5.14.

With `COc1cc(/C=C/C(=O)Oc2ccc(O)cc2C(C)=O)ccc1O`, the pIC50 in the data set on MDA-MB-231 [1] is 5.08; with MDA-MB-468 [2], 4.85; in data set [3], less than 4.70; with MDA-MB-231 [4] it was 4.97.

With `COc1cc(/C=C/C(=O)OCCCc2ccc(O)cc2)cc(OC)c1O`, in the data set “cells”, the pIC50 was 3.69.

`COc1cc(/C=C/C(=O)OCCc2ccc(N)nc2)cc(OC)c1O` had a pIC50 in “cells” of 3.68.

In the case of `COc1cc(/C=C/C(=O)Oc2ccc(O)cc2C(C)=O)cc(OC)c1O`, the pIC50 in the data set on MDA-MB-231 [1] is 5.09; with MDA-MB-468 [2], 4.80; in data set [3], less than 4.70; with MDA-MB-231 [4] it was 4.93.

On to `COc1cc(/C=C/C=N/CCc2ccc(O)cc2)cc(OC)c1O`, for which the pIC50 in the data set on MDA-MB-231 [1] is 5.34; with MDA-MB-468 [2], 4.04; in [3] it was less than 4.70; with MDA-MB-231 [4], 4.05.

Consider `COc1ccc(CCOC(=O)/C=C\c2cc(OC)c(O)c(OC)c2)cc1OC`, for which the pIC50 in the data set with MDA-MB-231 [1] was 5.09; with MDA-MB-468 [2], 4.98; in [3], less than 4.70; with MDA-MB-231 [4] it was 5.00.

As to `O=C(/C=C/c1ccc(O)cc1)OCCc1ccc(O)c(O)c1`, the pIC50 was 4.90 in the data set on MDA-MB-231 [1], 4.69 with MDA-MB-468 [2], less than 4.70 in [3] and 4.80 with MDA-MB-231 [4].

In “cells”, `COc1cc(/C=C/C(=O)OCc2cc(OC)c(O)c(OC)c2)cc(OC)c1O` gave a pIC50 of 3.77.

`COc1ccc(CCOC(=O)/C=C/c2cc(OC)c(O)c(OC)c2)cc1OC`: the negative logarithm of the IC50 (pIC50) is 5.11 with MDA-MB-231 [1]; 5.07 in the data set on MDA-MB-468 [2]; 3.67 in “cells”; less than 4.70 in data set [3]; 5.04 with MDA-MB-231 [4].

For the molecule `OCCc1ccc(O)cc1` [TYROSOL], the negative-log IC50 (pIC50) in the data set with MDA-MB-231 [1] was less than 4.30; with MDA-MB-468 [2], less than 4.00; in data set [3], less than 4.70; with MDA-MB-231 [4], less than 4.00.

Turning to `COc1cc(CCC(=O)OCCc2ccc(O)cc2)cc(OC)c1O`, the pIC50 in the data set on MDA-MB-231 [1] is less than 4.30; with MDA-MB-468 [2] it was 4.04; in data set [3], less than 4.70; in the data set with MDA-MB-231 [4], 4.04.

Consider `COc1cc(/C=C/C(=O)OCCc2ccc(N)nc2)ccc1O`, for which the pIC50 in the data set “cells” is 3.67.

On to `COc1cc(/C=C\C(=O)OCCc2ccc(OC)c(OC)c2)ccc1O`, for which the pIC50 in the data set on MDA-MB-231 [1] is 5.21; in the data set with MDA-MB-468 [2], 5.00; in “cells”, 3.65; in [3], less than 4.70; with MDA-MB-231 [4], 5.09.

The molecule `COc1cc(/C=C/C(=O)OCc2cc(OC)c(O)c(OC)c2)ccc1O` had a pIC50 in “cells” of 3.78.

On to `COc1cc(/C=C/COC(=O)/C=C/c2cc(OC)c(O)c(OC)c2)ccc1O`, for which the pIC50 in the data set with MDA-MB-231 [1] is 4.73; in the data set on MDA-MB-468 [2], 4.51; in data set [3], less than 4.70; in the data set on MDA-MB-231 [4], 4.55.

In the case of `COc1cc(/C=C/COC(=O)/C=C/c2ccc(O)c(OC)c2)ccc1O`, the pIC50 with MDA-MB-231 [1] was 4.70; in the data set with MDA-MB-468 [2] it was 4.59; in data set [3], less than 4.70; in the data set with MDA-MB-231 [4], 4.65.

With `COc1cc(/C=C/C(=O)OCCCc2ccc(O)cc2)ccc1O`, in “cells”, the pIC50 was 3.72.

Regarding `COc1cc(/C=C(\C#N)C(=O)OCCc2ccc(O)cc2)cc(Br)c1O`, the pIC50 in the data set on MDA-MB-231 [1] was 4.39; in the data set with MDA-MB-468 [2], 4.05; in data set [3], less than 4.70; in the data set on MDA-MB-231 [4] it was 4.08.

For `COc1cc(C=C(S)C(=O)OCCc2ccc(O)cc2)ccc1O`, the pIC50 with MDA-MB-231 [1] is 4.52; with MDA-MB-468 [2], 4.13; in [3], less than 4.70; in the data set on MDA-MB-231 [4], 4.16.

In “cells”, `COc1cc(/C=C/C(=O)OCCc2ccc(O)c(O)c2)ccc1N` gave a pIC50 of 3.61.
